Test results as given in ChEMBL document CHEMBL1130140, “O6-(alkyl/aralkyl)guanosine and 2'-deoxyguanosine derivatives: synthesis and ability to enhance chloroethylnitrosourea antitumor action” (1997).

Legend:
M4Beu cell line [1] = assay: In vitro cytotoxicity in M4Beu cells after 4 hr exposure to 300 uM.; format: functional, Homo sapiens
In short: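 Colony-forming assay: M4Beu cells plated at 200 cells/dish, allowed to adhere 20 h, then exposed 4 h at 37 °C to compound at 300 µM (from 100 mM DMSO stock) with no cystemustine step. Medium then replaced, cells grown 14 days, fixed in methanol, stained with crystal violet. Colonies >50 cells counted; survival as percent of untreated control; at least three experiments in triplicate.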

M4Beu cell line [2] = assay: In vitro cytotoxicity against M4Beu cells when co-administered with 50 uM cystemustine.; format: functional; settings: Homo sapiens, read-out: ED50 (the source's name)
In short: (§1)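 M4Beu cells were plated at 200 cells/dish and left to adhere 20 h. They were given compound at 0-400 µM (100 mM DMSO stock) for 4 h at 37 °C, then 50 µM cystemustine for 2 h at 37 °C, then grown 14 days. Methanol-fixed, crystal-violet-stained colonies (>50 cells) were counted. ED50 was read graphically from the concentration plot of survival decrease relative to cystemustine alone. Each dose ran ≥3 times in triplicate.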

M4Beu cell line [3] = assay: Effective dose of compound associated with cystemustine (50 uM), required to reduce by 50% cell survival rate (M4Beu cells); format: functional; settings: Homo sapiens, read-out: ED50 (the source's name); in short: as §1

| SMILES | Cell survival (M4Beu cell line [1]) [%] | EC50 (M4Beu cell line [2]) [µM] | EC50 (M4Beu cell line [3]) [µM] |
| --- | --- | --- | --- |
| Nc1nc(OCc2ccc(I)cc2)c2ncn(C3O[C@H](CO)[C@@H](O)[C@H]3O)c2n1 (stereo not given in full) | 100 | 122 |  |
| CC(=O)Nc1nc(OCc2ccc(Br)cc2)c2ncn([C@H]3C[C@H](O)[C@@H](CO)O3)c2n1 |  | 211 |  |
| CC(=O)Nc1nc(OCc2ccc(Br)cc2)c2ncn(C3OC(COC(C)=O)C(OC(C)=O)C3OC(C)=O)c2n1 (stereo not given) |  |  | 400 |
| CC(=O)Nc1nc(OCc2ccc(I)cc2)c2ncn(C3CC(OC(C)=O)C(COC(C)=O)O3)c2n1 (stereo not given) |  | 200 |  |
| Nc1nc(OCc2ccccc2)c2nc[nH]c2n1 [6-O-BENZYLGUANINE] | 110 | 2 |  |
| CC(=O)Nc1nc(OCc2ccc(I)cc2)c2ncn(C3CC(O)C(CO)O3)c2n1 (stereo not given) |  | 269 |  |
| CC(=O)Nc1nc(OCc2ccc(Br)cc2)c2ncn(C3CC(OC(C)=O)C(COC(C)=O)O3)c2n1 (stereo not given) |  | 216 |  |
| CC(=O)Nc1nc(OC(c2ccccc2)c2ccccc2)c2ncn(C3O[C@H](CO)[C@@H](O)[C@H]3O)c2n1 (stereo not given in full) |  | 400 |  |
